For series [1], the system named is Escherichia coli. The series can be described thus: Antibacterial activity against Escherichia coli RFM795 harboring lptD gene mutant after 16 hrs by broth micro dilution method. The format is functional. To be noted: RFM795, 16 h. The method in brief: (§1)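 Mueller-Hinton broth microdilution. Bacteria were grown overnight at 37 °C with shaking, diluted 1:100 and grown to mid-exponential phase. About 3 × 10^5 CFU per well went into MH with test compound (0–256 μg/mL) in DMSO vehicle. Plates were incubated at 37 °C for 16 h. MIC was the lowest concentration without growth visible by eye; three independent assays.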

Series [2] deals with Staphylococcus aureus. In words: Antibacterial activity against methicillin-sensitive Staphylococcus aureus UAMS-1 after 16 hrs by broth micro dilution method. The format is functional. To be noted: UAMS-1, 16 h. The method in brief:
as §1

Series [3] concerns Staphylococcus aureus. In words: Antibacterial activity against vancomycin-resistant Staphylococcus aureus isolate 1 after 16 hrs by broth micro dilution method. The settings on record: isolate 1, 16 h. The format is functional. The method in brief:
as §1

In series [4] the target is UDP-N-acetylglucosamine 1-carboxyvinyltransferase (Escherichia coli K-12) (UniProt P0A749). In words: Inhibition of GST-tagged Escherichia coli MurA expressed in Escherichia coli BL21(DE3) cells preincubated with PEP and enzyme for 10 mins followed by UDP-GlcNAc addition measured after 3 hrs by HPLC analysis. The method in brief: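 GST-tagged enzyme, GST removed by PreScission protease after glutathione affinity capture. Conditions: 50 mM Tris, 2 mM KCl, room temperature (25 °C), in triplicate. Enzyme preincubated 10 min with PEP and compound, then UDP-GlcNAc added. Substrate and product separated by MonoQ anion-exchange HPLC with an ammonium bicarbonate gradient. Percent inhibition taken from UDP-GlcNAc/EP-UDP-GlcNAc peak areas.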

For series [5], the target named is T1, UDP-N-acetylglucosamine 1-carboxyvinyltransferase 1 (Staphylococcus aureus subsp. aureus N315, UniProt P84058).
T1 sequence (P84058 whole entry): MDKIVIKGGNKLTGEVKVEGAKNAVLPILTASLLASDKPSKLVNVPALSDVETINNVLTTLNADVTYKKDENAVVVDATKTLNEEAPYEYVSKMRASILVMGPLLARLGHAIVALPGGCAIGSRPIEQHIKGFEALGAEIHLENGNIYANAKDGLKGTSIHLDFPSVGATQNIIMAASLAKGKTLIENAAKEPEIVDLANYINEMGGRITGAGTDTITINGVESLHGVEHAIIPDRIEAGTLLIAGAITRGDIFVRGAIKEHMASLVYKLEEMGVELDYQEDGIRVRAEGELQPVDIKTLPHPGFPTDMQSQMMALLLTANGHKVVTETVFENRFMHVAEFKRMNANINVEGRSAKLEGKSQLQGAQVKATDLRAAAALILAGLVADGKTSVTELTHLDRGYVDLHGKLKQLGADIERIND
In words: Inhibition of Staphylococcus aureus MurA assessed as reduction in [3H]GlcNAc uptake.

For series [6], the target named is T2, UDP-N-acetylglucosamine 1-carboxyvinyltransferase 1 (Staphylococcus aureus subsp. aureus N315) (UniProt P84058).
T2 sequence (whole entry): T1 sequence (P84058 whole entry)
In words: Inhibition of GST-tagged Staphylococcus aureus MurA expressed in Escherichia coli BL21(DE3) cells assessed as reduction in EP-UDP-GlcNAc production at 650 uM preincubated with PEP and enzyme for 10 mins followed by UDP-GlcNAc addition measured after 3 hrs by HPLC analysis. The procedure, abridged: (§2)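 Tag-cleaved S. aureus MurA, 1.0 μg. Preincubated 10 min on ice with 650 μM compound plus 400 μM PEP or 400 μM UDP-GlcNAc. Reaction started with 600 μM of the other substrate, then run 3 h at room temperature in triple replicates. UDP-GlcNAc and EP-UDP-GlcNAc separated by anion-exchange HPLC.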

Series [7] concerns the target T2, UDP-N-acetylglucosamine 1-carboxyvinyltransferase 1 (Staphylococcus aureus subsp. aureus N315). The series can be described thus: Inhibition of GST-tagged Staphylococcus aureus MurA expressed in Escherichia coli BL21(DE3) cells assessed as reduction in EP-UDP-GlcNAc production at 650 uM preincubated with UDP-GlcNAc and enzyme for 10 mins followed by PEP addition measured after 3 hrs by HPLC analysis. The procedure, abridged:
as §2

For series [8], the target named is T1, UDP-N-acetylglucosamine 1-carboxyvinyltransferase 1. In words: Inhibition of GST-tagged Staphylococcus aureus MurA expressed in Escherichia coli BL21(DE3) cells preincubated with PEP and enzyme for 10 mins followed by UDP-GlcNAc addition measured after 3 hrs by HPLC analysis. The procedure, abridged: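 Purified S. aureus MurA (GST tag cleaved off by PreScission protease, 350 nM) was preincubated 10 min with 300 μM PEP and albocycline (0–5000 μM) in 50 mM Tris, 2 mM KCl at 25 °C, in triplicate. UDP-GlcNAc was then added and the reaction run 3 h at room temperature. UDP-GlcNAc and EP-UDP-GlcNAc were separated by MonoQ anion-exchange HPLC with an ammonium bicarbonate gradient. Percent inhibition came from relative peak areas, and IC50 from a nonlinear dose-response fit.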

In series [9] the test system is Staphylococcus aureus. The series can be described thus: Antibacterial activity against methicillin-resistant Staphylococcus aureus LAC JE2 after 16 hrs by broth micro dilution method. The format is functional. To be noted: LAC JE2, 16 h. The method in brief:
as §1

Series [10] concerns Staphylococcus aureus. The series can be described thus: Antibacterial activity against methicillin-resistant Staphylococcus aureus. The format is functional. The procedure, abridged:
as §1

Series [11] concerns Staphylococcus aureus. The series can be described thus: Antibacterial activity against vancomycin-intermediate Staphylococcus aureus Mu50 after 16 hrs by broth micro dilution method. The format is functional. The settings on record: Mu50, 16 h. The procedure, abridged:
as §1

The test system of series [12] is HepG2. In words: Cytotoxicity against human HepG2 cells at <= 64 ug/ml by MTT assay. The format is cell-based. The procedure, abridged:
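HepG2 human hepatocellular carcinoma cells; colorimetric MTT cell proliferation assay; compound tested at final concentrations up to 64 μg/mL.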
A general note: Tetrazolium assays rely on reduction of a dye to a coloured formazan, in cell work by metabolically active cells.

The test system of series [13] is Staphylococcus aureus. In words: Antibacterial activity against Staphylococcus aureus ATCC 25923 after 16 hrs by broth micro dilution method. The format is functional. To be noted: ATCC 25923, 16 h. The procedure, abridged: as §1
Series [14] deals with Staphylococcus aureus. In words: Antibacterial activity against vancomycin-resistant Staphylococcus aureus isolate 10 after 16 hrs by broth micro dilution method. To be noted: isolate 10, 16 h. The format is functional. The procedure, abridged:
as §1

Series [15] has as its system UDP-N-acetylglucosamine 1-carboxyvinyltransferase 2 (Staphylococcus aureus). The series can be described thus: Inhibition of GST-tagged Staphylococcus aureus MurZ expressed in Escherichia coli BL21(DE3) cells preincubated with PEP and enzyme for 10 mins followed by UDP-GlcNAc addition measured after 3 hrs by HPLC analysis.

≈ marks a conversion by molar mass, not a printed value. Calls of active or inactive are those of the source. No cut-off for these calls is given here.

For orientation: MIC means the lowest concentration that inhibits growth of the organism. As a reminder, the IC50 is the concentration at which inhibition is half-maximal.

UDP-N-acetylglucosamine 1-carboxyvinyltransferase (Escherichia coli K-12), sequence (P0A749 whole entry): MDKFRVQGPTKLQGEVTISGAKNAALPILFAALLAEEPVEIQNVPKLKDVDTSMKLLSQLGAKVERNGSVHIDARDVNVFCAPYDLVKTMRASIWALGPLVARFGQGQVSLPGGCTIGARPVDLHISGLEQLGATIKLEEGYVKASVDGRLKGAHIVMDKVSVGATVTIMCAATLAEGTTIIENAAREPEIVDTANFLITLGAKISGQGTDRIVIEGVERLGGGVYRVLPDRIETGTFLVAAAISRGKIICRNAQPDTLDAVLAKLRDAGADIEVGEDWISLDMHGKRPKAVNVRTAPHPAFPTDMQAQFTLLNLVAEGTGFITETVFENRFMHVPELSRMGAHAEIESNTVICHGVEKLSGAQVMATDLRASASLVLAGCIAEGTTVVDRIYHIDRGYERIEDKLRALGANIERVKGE

With `CO[C@H]1/C=C/[C@@](C)(O)/C=C/C(=O)O[C@H](C)[C@@H](C)CC/C=C/1C`, the MIC in series [1] is more than 256 µg/mL; in series [2], 0.5 µg/mL (≈ 1.62 µM); in series [3], 4 µg/mL (≈ 13 µM); in series [9] it was 2 µg/mL (≈ 6.48 µM); in series [10], 0.5 to 1 µg/mL (≈ 1.62 to 3.24 µM); in series [11] it was 2 µg/mL (≈ 6.48 µM). Besides, the MIC in [13] and in series [14] was 1 µg/mL (≈ 3.24 µM) throughout. In addition, the inhibition entry in [4], in [7] and in [15] was “inactive” throughout. Further, the half-inhibitory concentration (IC50) in series [5] was 112 µM; in series [8], 480 µM. The inhibition entry in [6] is “Active”. Further, the Activity entry in series [12] is “Non-Toxic”.

Turning to `CN[C@H](CC(C)C)C(=O)N[C@H]1C(=O)N[C@@H](CC(N)=O)C(=O)N[C@H]2C(=O)N[C@H]3C(=O)N[C@H](C(=O)N[C@H](C(=O)O)c4cc(O)cc(O)c4-c4cc3ccc4O)[C@H](O)c3ccc(c(Cl)c3)Oc3cc2cc(c3O[C@@H]2O[C@H](CO)[C@@H](O)[C@H](O)[C@H]2O[C@H]2C[C@](C)(N)[C@H](O)[C@H](C)O2)Oc2ccc(cc2Cl)[C@H]1O` [VANCOMYCIN], the MIC in [3] and in [14] was more than 64 µg/mL in each case.

On to `C[C@@H]1O[C@@H]1P(=O)(O)O` [FOSFOMYCIN], for which the figures for the MIC in series [1] and in series [13] were 1 µg/mL (≈ 7.24 µM) and 32 µg/mL (≈ 232 µM), respectively.

For the origin of these results see ChEMBL document CHEMBL4118218, “Elucidating the inhibition of peptidoglycan biosynthesis in Staphylococcus aureus by albocycline, a macrolactone isolated from Streptomyces maizeus” (Bioorg Med Chem, 2018).
